One assay has as its system Bacillus subtilis. Nature of the assay: Disruption of inner membrane integrity in Bacillus subtilis 168 ATCC 23857 measured by luciferase based bioluminescence assay. The assay is classed as functional. The essentials: (§1)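 Biosensor strains express click-beetle luciferase (lucGR), whose light output needs externally added D-luciferin; light rises when a damaged membrane lets substrate in. Cell suspension with 1 mM D-luciferin is added to the analytes, and luminescence is read every second for 180 s. Signal is normalized to an untreated water control. Cell density is about 100-fold that of the MIC assay, with at least three independent experiments.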

The test system of the next assay is Escherichia coli. Nature of the assay: Disruption of inner membrane integrity in Escherichia coli K12 (ATCC MC1061) transfected with pCGLS-1 measured by luciferase based bioluminescence assay. The assay is classed as functional. The essentials: as §1

≈ marks a conversion by molar mass, not a printed value.

A word on the MIC: it is the lowest concentration found to suppress growth.

As for `N=C(NCCCCCCNC(=N)NC(=N)Nc1ccc(Cl)cc1)NC(=N)Nc1ccc(Cl)cc1` [CHLORHEXIDINE], the minimal inhibitory concentration (MIC) with Bacillus subtilis and against Escherichia coli was 1.5 µg/mL (≈ 2.97 µM) each time.

(Values after ChEMBL document CHEMBL5108036, “A concise SAR-analysis of antimicrobial cationic amphipathic barbiturates for an improved activity-toxicity profile” (Eur J Med Chem, 2022).)
